We go through four molecules from BindingDB's records for doi:10.1021/jm00104a019 (Searle Research & Development, 1993).

Structures are written as SMILES. Where a SMILES comes first, the peptide text is derived from it.

Chain of Integrin alpha-IIb/beta-3 (P05106 27-788 limits assumed): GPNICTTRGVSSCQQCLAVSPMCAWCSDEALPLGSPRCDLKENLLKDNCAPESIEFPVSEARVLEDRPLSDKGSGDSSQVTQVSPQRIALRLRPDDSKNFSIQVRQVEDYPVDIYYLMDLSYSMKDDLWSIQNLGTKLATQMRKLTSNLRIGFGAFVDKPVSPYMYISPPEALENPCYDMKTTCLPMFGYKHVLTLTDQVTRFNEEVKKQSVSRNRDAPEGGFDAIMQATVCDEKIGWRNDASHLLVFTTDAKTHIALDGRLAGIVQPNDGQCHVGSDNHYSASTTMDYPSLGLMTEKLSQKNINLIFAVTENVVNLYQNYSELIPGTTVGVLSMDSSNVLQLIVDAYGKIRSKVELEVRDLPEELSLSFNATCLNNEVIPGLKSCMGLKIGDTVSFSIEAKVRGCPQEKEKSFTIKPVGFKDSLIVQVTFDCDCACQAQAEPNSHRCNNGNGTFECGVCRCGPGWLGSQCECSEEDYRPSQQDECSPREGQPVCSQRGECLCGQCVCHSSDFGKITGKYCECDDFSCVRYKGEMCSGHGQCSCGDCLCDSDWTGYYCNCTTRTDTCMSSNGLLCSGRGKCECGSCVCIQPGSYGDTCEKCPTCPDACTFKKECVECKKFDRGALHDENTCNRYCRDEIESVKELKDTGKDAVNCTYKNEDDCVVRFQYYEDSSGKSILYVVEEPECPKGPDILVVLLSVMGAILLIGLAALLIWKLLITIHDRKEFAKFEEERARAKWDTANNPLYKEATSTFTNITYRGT
Chain of Integrin alpha-IIb/beta-3 (P08514 32-887 limits assumed): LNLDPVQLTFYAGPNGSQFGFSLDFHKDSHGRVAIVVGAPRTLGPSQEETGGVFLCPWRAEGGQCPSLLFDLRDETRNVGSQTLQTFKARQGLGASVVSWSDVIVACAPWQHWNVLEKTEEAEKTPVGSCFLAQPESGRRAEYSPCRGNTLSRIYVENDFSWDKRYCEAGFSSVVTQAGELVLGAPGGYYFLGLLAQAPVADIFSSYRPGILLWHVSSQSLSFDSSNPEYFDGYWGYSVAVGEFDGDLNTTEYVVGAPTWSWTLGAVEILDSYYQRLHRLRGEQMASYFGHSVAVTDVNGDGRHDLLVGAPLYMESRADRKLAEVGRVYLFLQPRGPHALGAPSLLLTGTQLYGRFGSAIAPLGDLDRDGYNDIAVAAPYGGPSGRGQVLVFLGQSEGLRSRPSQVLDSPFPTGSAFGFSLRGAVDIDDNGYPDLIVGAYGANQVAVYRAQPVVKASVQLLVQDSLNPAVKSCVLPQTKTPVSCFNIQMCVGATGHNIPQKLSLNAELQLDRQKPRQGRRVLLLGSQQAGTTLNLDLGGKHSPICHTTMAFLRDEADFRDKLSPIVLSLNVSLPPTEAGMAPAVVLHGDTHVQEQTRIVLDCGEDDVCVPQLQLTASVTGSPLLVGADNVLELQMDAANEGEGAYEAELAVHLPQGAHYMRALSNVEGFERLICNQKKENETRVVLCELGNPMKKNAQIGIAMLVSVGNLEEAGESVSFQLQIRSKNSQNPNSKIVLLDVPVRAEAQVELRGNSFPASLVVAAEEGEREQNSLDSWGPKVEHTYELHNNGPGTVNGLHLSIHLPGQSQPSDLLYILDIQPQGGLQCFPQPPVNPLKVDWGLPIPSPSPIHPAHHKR
Chain of Integrin alpha-IIb/beta-3 (P08514 891-1039 limits assumed): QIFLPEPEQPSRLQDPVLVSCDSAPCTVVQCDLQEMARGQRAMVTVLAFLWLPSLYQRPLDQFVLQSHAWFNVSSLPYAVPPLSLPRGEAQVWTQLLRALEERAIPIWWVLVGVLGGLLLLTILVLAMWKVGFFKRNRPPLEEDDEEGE

The assay addresses Integrin alpha-IIb/beta-3 (Homo sapiens, UniProt P08514+P05106). Kind of assay: Inhibition of platelet aggregation (PRP). In a few lines:
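Aggregation of platelets in platelet-rich plasma was induced with ADP, and inhibition of this aggregation was measured.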
One may read the IC50 as the point on the concentration scale where inhibition reaches its midpoint. On to `NC(N)=NCCC[C@H](N)C(=O)NCC(=O)N[C@@H](CC(=O)O)C(=O)N[C@@H](Cc1ccccc1)C(=O)O` (H-RGDF-OH), for which half-maximal inhibition (IC50) was put at 40 µM.

Molecule `N=C(N)NCCCCCCCC(=O)N[C@@H](CC(=O)O)C(=O)N[C@@H](Cc1ccccc1)C(=O)O` [N-(1-Carboxy-2-phenyl-ethyl)-3-[8-(diaminomethyl-amino)-octanoylamino]-succinamic acid] displayed an IC50 of 1.6 µM.

With `N=C(N)NCCCCCCCC(=O)N[C@@H](CC(=O)O)C(=O)NCCc1ccccc1`, the half-inhibitory concentration (IC50) was 60 µM.

With `N=C(N)NCCCCCCCC(=O)N[C@@H](CC(=O)O)C(=O)N[C@@H](Cc1ccccc1)c1nnn[nH]1`, the IC50 stood at 4 µM.
